Measured values as given in ChEMBL document CHEMBL1158364, “Synthesis and pharmacological evaluation of 2(3H)-furanones and 2(3H)-pyrrolones, combining analgesic and anti-inflammatory properties with reduced gastrointestinal toxicity and lipid peroxidation” (Eur J Med Chem, 2009).

What was measured:
[1] = test system: Rattus norvegicus; test: Gastrointestinal toxicity in albino rat assessed ulcer index at 60 mg/kg, po after 17 hrs; assay type: organism-based; design: dose 60 mg/kg, route oral; settings: in vivo
In short: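 Fasted albino rats (150–200 g; food, not water, withheld 24 h), groups of six, dosed orally at 60 mg/kg; controls got 1% methyl cellulose suspension. Normal diet for 17 h, then sacrifice. Stomach opened along greater curvature, washed, mucosa scored under magnifying glass (0.5 redness to 3.0 for >5 ulcers); severity index = treated group mean score minus control mean.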

[2] = test system: Gastric mucosa; test: Inhibition of lipid peroxidation assessed as malondialdehyde level per mg of protein in gastric mucosa isolated from albino rat treated 60 mg/kg, po by UV spectrophotometry; assay type: functional
In short: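 After the ulcer scoring, gastric mucosa was scraped and homogenized in 1.8 mL ice-cold 1.15% KCl. Supernatant (1 mL) received 0.5 mL 30% TCA and 0.5 mL 0.8% TBA, then was heated 30 min at 80 °C. Tubes were chilled 10 min on ice and centrifuged 3000 rpm for 15 min before absorbance was read (TBARS/MDA, Ohkawa method).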

[3] = test system: Rattus norvegicus; test: Antiinflammatory activity in Wistar rat assessed as inhibition of carrageenan-induced paw odema at 20 mg/kg, po pretreated 30 mins pre-carrageenan challenge measured after 3 hrs relative to control; assay type: functional
In short: (§1)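 Wistar rats of either sex, 180–200 g, six per group; vehicle 0.5% CMC given orally. […] in sterile 0.9% NaCl, 0.1 mL, injected sub-plantar into the right hind paw 30 min after dosing. Paw volume read by saline-displacement plethysmometer at 2 and 3 h. % inhibition = (Vc−Vt)/Vc × 100.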

[4] = test system: Rattus norvegicus; test: Antiinflammatory activity in Wistar rat assessed as inhibition of carrageenan-induced paw odema at 20 mg/kg, po pretreated 30 mins pre-carrageenan challenge measured after 2 hrs relative to control; assay type: functional; in short: as §1
[5] = test system: Mus musculus; test: Peripheral analgesic activity in Swiss albino mouse assessed as inhibition of acetic acid-induced writhing response at 20 mg/kg, po pretreated 1 hr before acetic acid challenge; assay type: functional; design: scale not given: the % may be the effect or the level left
In short: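 Swiss albino mice of either sex, 25–30 g, housed singly and habituated 30 min in the test cage. Compounds given orally in 1% CMC; controls received 1% CMC. One hour after dosing, 0.10 mL 1% acetic acid was given i.p. Writhes were counted over 30 min and % protection derived versus control.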

[6] = test system: Mus musculus; test: Central analgesic activity in Swiss albino mouse assessed as reaction time required to elicit thermal stimulus-induced hind paw licking at 20 mg/kg, po after 60 mins by Turner hotplate method; assay type: functional
In short: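 Swiss albino mice of either sex, 25–30 g, six per group. Compounds given orally in 1% CMC; controls received vehicle only. Hot plate held at 53 ± 0.5 °C. Reaction time is the interval from placement on the plate to hind-paw licking or jumping. Measured before dosing (0 min) and 1 h after oral dosing.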

SMILES	UI [1]	Activity [2] [nmol/mg protein]	inhibition in vivo at 20 mg/kg [3] [%]	inhibition in vivo at 20 mg/kg [4] [%]	Activity [5] [%]	Activity [6] [s]
COc1ccc(/C=C2\C=C(c3ccc(Cl)cc3)OC2=O)cc1	0.5	0.545	32.3	4	–	–
O=C1OC(c2ccc(Cl)cc2)=C/C1=C\c1ccccc1	0.9	0.522	36	18.9	–	–
O=C1OC(c2ccc(Cl)cc2)=C/C1=C\c1ccc(F)cc1	0.4	0.329	70.4	41.3	50.6	12.9
O=C1OC(c2ccc(Cl)cc2)=C/C1=C\c1ccc(Cl)cc1	0.2	0.403	69.1	40	44.57	12.67
CC(C)Cc1ccc(C(C)C(=O)O)cc1 (configuration not stated) [IBUPROFEN]	0.9	–	89.5	80.9	65.06	14.4
O=C1/C(=C/c2ccc(Cl)cc2)C=C(c2ccc(Cl)cc2)N1Cc1ccccc1	0.1	0.31	88.9	58.7	57.83	11.55
O=C1OC(c2ccc(Cl)cc2)=C/C1=C\c1ccc(Cl)cc1Cl	0.1	0.388	72.6	53.3	49.39	11.86
COc1ccc(/C=C2\C=C(c3ccc(Cl)cc3)OC2=O)cc1OC	0.3	0.533	36	9.33	–	–
O=C1OC(c2ccc(Cl)cc2)=C/C1=C\c1ccccc1Cl	0.2	0.494	81.5	62.7	53.01	12.69
O=C1/C(=C/c2ccc(F)cc2)C=C(c2ccc(Cl)cc2)N1Cc1ccccc1	0.2	0.401	89.5	58.7	59.03	13.3
O=C1/C(=C/c2ccccc2)C=C(c2ccc(Cl)cc2)N1Cc1ccccc1	0.6	0.605	37	24	–	–
COc1cc(/C=C2\C=C(c3ccc(Cl)cc3)OC2=O)ccc1OC(C)=O	0.3	0.597	37	24	–	–
COc1cc(/C=C2\C=C(c3ccc(Cl)cc3)N(Cc3ccccc3)C2=O)ccc1O	0.5	0.558	42	36	–	–
O=C1OC(c2ccc(Cl)cc2)=C/C1=C\c1ccccc1[N+](=O)[O-]	0.6	0.429	18.5	4	–	–
O=C1OC(c2ccc(Cl)cc2)=C/C1=C\c1ccc([N+](=O)[O-])cc1	0.4	0.549	36	4	–	–
O=C1/C(=C/c2ccc([N+](=O)[O-])cc2)C=C(c2ccc(Cl)cc2)N1Cc1ccccc1	0.4	0.403	19.8	12	–	–
